In ChEMBL document CHEMBL3992536, “Discovery of a Novel Series of Orally Bioavailable and CNS Penetrant Glucagon-like Peptide-1 Receptor (GLP-1R) Noncompetitive Antagonists Based on a 1,3-Disubstituted-7-aryl-5,5-bis(trifluoromethyl)-5,8-dihydropyrimido[4,5-d]pyrimidine-2,4(1H,3H)-dione Core” (J Med Chem, 2017):
The source made the active and inactive calls. The calls are words filed in the database; no cut-off is given here.

How the values were obtained:
[1] = Oral bioavailability in Sprague-Dawley rat at 3 mg/kg via gavage by LC-MS/MS analysis; type: ADME, organism-based; conditions: in vivo
Procedure, shortened: (§1)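 Rat PK study with dosing at 1 mg/kg iv and 3 mg/kg po. The study reports plasma clearance (mL min⁻¹ kg⁻¹), t1/2 (min), Vss (L/kg) and oral bioavailability F (%).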

[2] = Drug uptake in Sprague-Dawley rat brain at 3 mg/kg via oral gavage after 1 hr by LC-MS/MS analysis; type: ADME, organism-based; conditions: read-out: Drug uptake
Procedure, shortened: (§2)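 Rat distribution study: single 3 mg/kg oral dose. Plasma (ng/mL) and brain concentrations are measured at 1 h, and brain/plasma Kp is calculated from them.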

[3] = Fraction unbound in human plasma at 5 uM after 4 hrs by LC-MS/MS based equilibrium dialysis method; type: ADME, cell-free
[4] = target: T1, Glucagon-like peptide 1 receptor (Homo sapiens, UniProt P43220); assay: Antagonist activity at human GLP-1R expressed in TREx293 cells co-expressing cAMP sensitive luciferase assessed as inhibition of exendin-4-induced cAMP accumulation after 90 mins by GloSensor cAMP assay; type: functional, cell-based
T1 sequence (P43220 whole entry): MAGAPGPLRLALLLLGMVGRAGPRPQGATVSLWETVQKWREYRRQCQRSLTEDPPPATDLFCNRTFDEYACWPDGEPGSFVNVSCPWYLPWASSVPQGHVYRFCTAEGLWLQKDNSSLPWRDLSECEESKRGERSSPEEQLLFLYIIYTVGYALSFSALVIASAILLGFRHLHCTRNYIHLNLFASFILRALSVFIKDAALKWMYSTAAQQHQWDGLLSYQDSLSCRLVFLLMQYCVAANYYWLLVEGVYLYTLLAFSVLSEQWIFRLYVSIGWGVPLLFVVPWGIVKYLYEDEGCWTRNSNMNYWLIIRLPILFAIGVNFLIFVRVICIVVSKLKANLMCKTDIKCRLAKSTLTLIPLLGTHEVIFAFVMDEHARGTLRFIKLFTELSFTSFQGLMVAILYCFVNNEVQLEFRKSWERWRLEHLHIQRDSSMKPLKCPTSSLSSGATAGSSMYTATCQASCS
Procedure, shortened: (§3)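 GloSensor cAMP luminescence read-out in TREx293 HEK cells expressing GLP-1R. IC50 and pIC50 come from the concentration–response curves. n = 3, reported as average ± SEM.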

[5] = target: T2, Cytochrome P450 1A2 (Homo sapiens, UniProt P05177); assay: Inhibition of CYP1A2 in human liver microsomes using phenacetin as substrate preincubated for 15 mins followed by NADPH addition measured after 8 mins by LC-MS/MS analysis; type: ADME
T2 sequence (P05177 whole entry): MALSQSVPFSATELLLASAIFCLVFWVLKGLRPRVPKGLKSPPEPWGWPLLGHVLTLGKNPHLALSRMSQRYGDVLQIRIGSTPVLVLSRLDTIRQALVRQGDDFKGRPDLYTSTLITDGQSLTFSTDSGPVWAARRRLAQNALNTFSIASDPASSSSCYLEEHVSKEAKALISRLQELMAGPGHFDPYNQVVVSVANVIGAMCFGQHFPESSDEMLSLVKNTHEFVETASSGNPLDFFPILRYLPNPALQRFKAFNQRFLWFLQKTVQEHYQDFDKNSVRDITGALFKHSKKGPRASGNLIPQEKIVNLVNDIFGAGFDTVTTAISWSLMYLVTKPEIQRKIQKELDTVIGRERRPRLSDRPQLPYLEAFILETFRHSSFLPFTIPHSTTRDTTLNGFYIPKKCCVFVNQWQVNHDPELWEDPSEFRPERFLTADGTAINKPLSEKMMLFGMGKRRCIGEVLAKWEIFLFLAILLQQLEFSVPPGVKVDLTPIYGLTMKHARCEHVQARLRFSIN

[6] = target: Cytochrome P450 3A4 (Homo sapiens, UniProt P08684); assay: Inhibition of CYP3A4 in human liver microsomes using midazolam as substrate preincubated for 15 mins followed by NADPH addition measured after 8 mins by LC-MS/MS analysis; type: ADME
Chain of Cytochrome P450 3A4 (P08684 whole entry): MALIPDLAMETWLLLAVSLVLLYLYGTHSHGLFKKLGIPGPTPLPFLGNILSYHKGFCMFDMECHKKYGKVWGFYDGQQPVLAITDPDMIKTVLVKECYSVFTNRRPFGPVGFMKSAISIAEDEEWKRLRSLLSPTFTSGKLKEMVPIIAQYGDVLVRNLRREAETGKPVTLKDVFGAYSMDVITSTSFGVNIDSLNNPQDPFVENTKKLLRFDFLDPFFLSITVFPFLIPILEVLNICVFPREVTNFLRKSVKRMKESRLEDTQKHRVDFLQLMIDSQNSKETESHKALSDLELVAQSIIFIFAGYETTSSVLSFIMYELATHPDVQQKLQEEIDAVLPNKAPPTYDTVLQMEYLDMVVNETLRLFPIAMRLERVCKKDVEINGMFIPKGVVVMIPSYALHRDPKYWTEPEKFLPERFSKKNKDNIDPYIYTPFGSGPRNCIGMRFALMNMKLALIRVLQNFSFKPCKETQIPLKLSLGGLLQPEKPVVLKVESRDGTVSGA

[7] = Plasma clearance in Sprague-Dawley rat at 1 mg/kg, iv or 3 mg/kg via oral gavage by LC-MS/MS analysis; type: ADME, organism-based; procedure, shortened: as §1
[8] = target: T1, Glucagon-like peptide 1 receptor; assay: Antagonist activity at human GLP-1R expressed in TREx293 cells co-expressing cAMP sensitive luciferase assessed as inhibition of exendin-4-induced cAMP accumulation after 90 mins by GloSensor cAMP assay relative to GLP-1; type: functional, cell-based
Procedure, shortened: (§4)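 TREx293 HEK cells expressing GLP-1R, GloSensor cAMP read-out. The minimum response is expressed as % of the GLP-1 response (GLP-1 min). n = 3, average ± SEM.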

[9] = target: T1, Glucagon-like peptide 1 receptor; assay: Antagonist activity at human GLP-1R expressed in TREx293 cells co-expressing cAMP sensitive luciferase assessed as inhibition of GLP1 (7 to 36 residues) amide-induced cAMP accumulation after 90 mins by GloSensor cAMP assay; type: functional, cell-based; procedure, shortened: as §3
[10] = Half life in Sprague-Dawley rat at 1 mg/kg, iv or 3 mg/kg via oral gavage by LC-MS/MS analysis; type: ADME, organism-based; conditions: in vivo; procedure, shortened: as §1
[11] = Ratio of drug level in Sprague-Dawley rat brain to plasma at 3 mg/kg via oral gavage after 1 hr by LC-MS/MS analysis; type: ADME, organism-based; procedure, shortened: as §2
[12] = target: Cytochrome P450 2D6 (Homo sapiens, UniProt P10635); assay: Inhibition of CYP2D6 in human liver microsomes using dextromethorphan as substrate preincubated for 15 mins followed by NADPH addition measured after 8 mins by LC-MS/MS analysis; type: ADME
Chain of Cytochrome P450 2D6 (P10635 whole entry, the tested form may be a part): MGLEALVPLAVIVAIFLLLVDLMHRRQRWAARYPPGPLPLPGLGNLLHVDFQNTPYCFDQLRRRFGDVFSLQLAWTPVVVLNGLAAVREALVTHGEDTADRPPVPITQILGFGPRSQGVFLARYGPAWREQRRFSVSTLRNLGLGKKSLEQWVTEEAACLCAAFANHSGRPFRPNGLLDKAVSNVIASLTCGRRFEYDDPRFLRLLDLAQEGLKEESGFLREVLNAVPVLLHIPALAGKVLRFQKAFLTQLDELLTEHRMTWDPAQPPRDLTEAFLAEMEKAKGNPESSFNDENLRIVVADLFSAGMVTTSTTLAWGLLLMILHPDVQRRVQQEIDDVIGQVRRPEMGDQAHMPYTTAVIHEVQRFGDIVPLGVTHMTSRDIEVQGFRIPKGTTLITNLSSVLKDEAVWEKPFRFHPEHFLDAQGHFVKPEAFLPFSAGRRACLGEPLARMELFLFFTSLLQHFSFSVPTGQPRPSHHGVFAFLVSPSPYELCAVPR

[13] = target: T1, Glucagon-like peptide 1 receptor; assay: Antagonist activity at human GLP-1R expressed in TREx293 cells co-expressing cAMP sensitive luciferase assessed as inhibition of GLP1 (7 to 36 residues) amide-induced cAMP accumulation after 90 mins by GloSensor cAMP assay relative to GLP-1; type: functional, cell-based; procedure, shortened: as §4
[14] = target: Glucagon receptor (Homo sapiens, UniProt P47871); assay: Antagonist activity at glucagon receptor (unknown origin)
Chain of Glucagon receptor (P47871 whole entry): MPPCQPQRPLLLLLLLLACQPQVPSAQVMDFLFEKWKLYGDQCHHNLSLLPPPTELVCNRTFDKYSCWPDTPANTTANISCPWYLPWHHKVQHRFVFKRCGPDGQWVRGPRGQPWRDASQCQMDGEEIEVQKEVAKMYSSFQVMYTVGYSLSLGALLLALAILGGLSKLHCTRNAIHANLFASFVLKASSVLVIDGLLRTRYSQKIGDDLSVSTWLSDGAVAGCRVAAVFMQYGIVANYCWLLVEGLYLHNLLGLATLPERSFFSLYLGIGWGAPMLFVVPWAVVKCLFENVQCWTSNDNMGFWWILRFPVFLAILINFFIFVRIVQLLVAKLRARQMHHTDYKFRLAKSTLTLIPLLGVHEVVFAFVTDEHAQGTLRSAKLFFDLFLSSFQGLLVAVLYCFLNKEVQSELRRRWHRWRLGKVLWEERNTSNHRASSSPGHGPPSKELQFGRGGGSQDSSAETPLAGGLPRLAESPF

[15] = Drug uptake in Sprague-Dawley rat plasma at 3 mg/kg via oral gavage after 1 hr by LC-MS/MS analysis; type: ADME, organism-based; procedure, shortened: as §2
[16] = target: Cytochrome P450 2C9 (Homo sapiens, UniProt P11712); assay: Inhibition of CYP2C9 in human liver microsomes using diclofenac as substrate preincubated for 15 mins followed by NADPH addition measured after 8 mins by LC-MS/MS analysis; type: ADME
Chain of Cytochrome P450 2C9 (P11712 whole entry): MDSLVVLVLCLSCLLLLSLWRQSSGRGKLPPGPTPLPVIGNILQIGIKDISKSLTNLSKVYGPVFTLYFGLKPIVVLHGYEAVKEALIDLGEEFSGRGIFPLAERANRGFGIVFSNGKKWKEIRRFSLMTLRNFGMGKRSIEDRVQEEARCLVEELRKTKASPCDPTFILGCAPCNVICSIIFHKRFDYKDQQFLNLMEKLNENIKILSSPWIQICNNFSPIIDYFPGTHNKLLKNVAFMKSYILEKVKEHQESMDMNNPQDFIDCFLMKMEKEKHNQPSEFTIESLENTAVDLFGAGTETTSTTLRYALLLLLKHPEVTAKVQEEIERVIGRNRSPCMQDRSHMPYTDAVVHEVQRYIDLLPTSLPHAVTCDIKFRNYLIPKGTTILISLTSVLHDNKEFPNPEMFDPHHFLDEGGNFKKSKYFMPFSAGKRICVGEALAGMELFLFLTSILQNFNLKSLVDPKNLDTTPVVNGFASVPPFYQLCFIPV

[17] = Volume of distribution at steady state in Sprague-Dawley rat at 1 mg/kg, iv or 3 mg/kg via oral gavage by LC-MS/MS analysis; type: ADME, organism-based; conditions: in vivo, read-out: Vdss; procedure, shortened: as §1
[18] = Fraction unbound in rat plasma at 5 uM after 4 hrs by LC-MS/MS based equilibrium dialysis method; type: ADME, cell-free
[19] = target: T1, Glucagon-like peptide 1 receptor; assay: Antagonist activity at GLP-1R (unknown origin)
[20] = target: T3, Glucagon-like peptide 1 receptor (Mus musculus) (UniProt O35659); assay: Antagonist activity at GLP-1R in C57BL/6J mouse primary islets assessed as inhibition of exendin-4-induced increase in glucose-stimulated insulin secretion at 1 uM after 60 mins by radio-immunoassay
T3 sequence (whole entry): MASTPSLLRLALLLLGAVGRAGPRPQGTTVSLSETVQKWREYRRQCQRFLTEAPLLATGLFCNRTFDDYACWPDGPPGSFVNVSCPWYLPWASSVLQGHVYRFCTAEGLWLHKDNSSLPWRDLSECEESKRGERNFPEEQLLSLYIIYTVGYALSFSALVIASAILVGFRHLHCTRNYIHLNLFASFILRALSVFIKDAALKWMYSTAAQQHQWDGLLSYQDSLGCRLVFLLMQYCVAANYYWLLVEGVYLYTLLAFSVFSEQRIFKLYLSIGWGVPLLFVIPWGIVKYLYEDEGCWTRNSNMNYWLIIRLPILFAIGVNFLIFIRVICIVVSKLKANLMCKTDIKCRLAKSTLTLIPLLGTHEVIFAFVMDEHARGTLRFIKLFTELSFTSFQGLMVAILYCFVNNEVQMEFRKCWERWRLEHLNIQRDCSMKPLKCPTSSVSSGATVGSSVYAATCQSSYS

[21] = system: Rattus norvegicus; assay: Increase in blood glucose level in Sprague-Dawley rat at 10 mg/kg, po pretreated for 30 mins followed by glucose challenge measured up to 150 mins by oral glucose tolerance test; type: functional, organism-based
Procedure, shortened: (§5)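 OGTT in male Sprague-Dawley rats with surgically implanted carotid cannulae, randomized to compound (10 mg/kg po) or vehicle. Dosing is 30 min before a 2 g/kg glucose gavage at time 0. Carotid blood is sampled at intervals for whole blood glucose and insulin.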

[22] = system: Rattus norvegicus; assay: Decrease in blood insulin level in Sprague-Dawley rat at 10 mg/kg, po pretreated for 30 mins followed by glucose challenge measured up to 150 mins by oral glucose tolerance test; type: functional, organism-based; procedure, shortened: as §5
[23] = target: T1, Glucagon-like peptide 1 receptor; assay: Non-competitive antagonism/negative allosteric modulation of human GLP-1R expressed in TREx293 cells co-expressing cAMP sensitive luciferase assessed as inhibition of fixed concentration of GLP1 (7 to 36 residues) amide-induced cAMP accumulation by measuring decrease in GLP-1 maximum response at 0.3 to 10 uM after 90 mins by GloSensor cAMP assay; type: functional, cell-based
Procedure, shortened: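 A full GLP-1 (7−36) amide concentration–response curve is run in GLP-1R TREx293 HEK cells with GloSensor cAMP detection. It is repeated in the presence of increasing fixed concentrations of antagonist, and the decrease in the GLP-1 maximal response is followed. n = 3.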

Compound	bioavailability [1] [%]	concentration at 1 h [2] [ng/g]	fraction unbound at 4 h, 5 µM [3]	IC50 [4] [µM]	IC50 [5] [µM]	IC50 [6] [µM]	clearance [7] [mL/min/kg]	Emin [8] [%]	IC50 [9] [µM]	half-life [10] [h]	Kp at 1 h [11]	IC50 [12] [µM]	Emin [13] [%]	IC50 [14] [µM]	concentration at 1 h [15] [ng/mL]	IC50 [16] [µM]	Vd [17] [L/kg]	fraction unbound at 4 h, 5 µM [18]	inhibition [20]	inhibition [23]	further results
COc1cccc(C2=NC(C(F)(F)F)(C(F)(F)F)c3c(n(-c4ccc(Cl)cc4)c(=O)[nH]c3=O)N2)c1	100	37.1	0.003	5.8	> 30	16.4	36.4	23.9	5.9	2.42	0.03	8.13	16.8	> 30	1140	3.78	0.69	0.002	–	–	–
COc1ccc2c(c1)N(c1ccccc1F)C(=O)[C@@]2(CCC(=O)O)NC(=O)c1cc2ccccc2cn1	–	–	–	–	–	–	–	–	–	–	–	–	–	–	–	–	–	–	–	–	IC50 [19]: 21 µM
O=c1[nH]c(=O)n(Cc2ccccc2)c2c1C(C(F)(F)F)(C(F)(F)F)N=C(c1cccs1)N2	–	–	–	1.5	–	–	–	32	1.3	–	–	–	36.2	–	–	–	–	–	–	–	–
COc1cccc(C2=NC(C(F)(F)F)(C(F)(F)F)c3c(n(CC(C)C)c(=O)[nH]c3=O)N2)c1	–	–	–	7.2	–	–	–	26.4	7.2	–	–	–	22.7	–	–	–	–	–	–	–	–

Continued by falling IC50 [4], values first:

bioavailability [1] [%]	concentration at 1 h [2] [ng/g]	fraction unbound at 4 h, 5 µM [3]	IC50 [4] [µM]	IC50 [5] [µM]	IC50 [6] [µM]	clearance [7] [mL/min/kg]	Emin [8] [%]	IC50 [9] [µM]	half-life [10] [h]	Kp at 1 h [11]	IC50 [12] [µM]	Emin [13] [%]	IC50 [14] [µM]	concentration at 1 h [15] [ng/mL]	IC50 [16] [µM]	Vd [17] [L/kg]	fraction unbound at 4 h, 5 µM [18]	inhibition [20]	inhibition [23]	Compound	further results
50	65.1	0.007	0.69	4.01	> 30	4.79	19.7	0.65	9.78	1.45	> 30	20.9	> 30	45	0.41	3.57	0.011	Active	Dose-dependent effect	Cn1c2c(c(=O)n(C)c1=O)C(C(F)(F)F)(C(F)(F)F)NC(c1ccc(Cl)cc1)=N2	Activity [21]: Active; Activity [22]: Active
–	2.4	0.005	0.69	25	> 30	3.64	15.5	0.61	0.7	0.02	21.2	16.4	> 30	76.7	0.47	0.22	0.005	Active	Dose-dependent effect	Cn1c2c(c(=O)n(C)c1=O)C(C(F)(F)F)(C(F)(F)F)N=C(c1cccc([N+](=O)[O-])c1)N2	–
